Source: ChEMBL document CHEMBL4665883, “Development of DHQ-based chemical biology probe to profile cellular targets for HBV” (Bioorg Med Chem Lett, 2020)
Counter-ions that a name gives are not always drawn. Calls of active or inactive are those of the source. No cut-off for these calls is given here.

Legend:
Hepatitis B virus [1] = experiment: Antiviral activity against Hepatitis B virus infected in human HepG2.2.15 cells assessed as reduction in HBV DNA level in cell supernatants incubated for 5 days by real time PCR analysis; format: functional, organism-based; conditions: HepG2.2.15, 120 h
Hepatitis B virus [2] = experiment: Antiviral activity against Hepatitis B virus infected in human HepG2.2.15 cells assessed as reduction in HBsAg level in cell supernatants incubated for 5 days by AlphaLisa assay; format: functional, organism-based; conditions: HepG2.2.15, 120 h
[3] = Cytotoxicity against human HepG2.2.15 cells assessed as reduction in cell viability; format: cell-based, HepG2 2.2.15
[4] = target: T1, Heme oxygenase 2 (Homo sapiens) (UniProt P30519); experiment: Binding affinity to HMOX2 in human HePAD38 cells infected with HBV assessed as protein labelling at 20 uM after 1 hr by photoaffinity labelling in-situ fluorescence gel-based LC-MS/MS analysis; format: cell-based
T1 sequence (whole entry): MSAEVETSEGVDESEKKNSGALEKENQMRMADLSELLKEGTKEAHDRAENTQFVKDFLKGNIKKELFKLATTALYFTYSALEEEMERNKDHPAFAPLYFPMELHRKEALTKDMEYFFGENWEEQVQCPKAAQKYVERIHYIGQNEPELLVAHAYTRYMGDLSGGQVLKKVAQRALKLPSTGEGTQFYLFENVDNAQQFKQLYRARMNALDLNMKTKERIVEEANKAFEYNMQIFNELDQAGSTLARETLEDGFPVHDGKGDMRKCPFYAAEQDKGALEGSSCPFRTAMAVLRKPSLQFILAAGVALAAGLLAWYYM
Procedure, shortened: (§1)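 Live HepAD38 cells incubated 1 h with photoaffinity probe at 20 μM final, then UV-irradiated. Cells were harvested and homogenized in HEPES lysis buffer. Lysates underwent copper-catalysed click conjugation to biotin-Diazo-azide, then large-scale affinity enrichment, with bound proteins identified by LC–MS/MS.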

[5] = target: Terminal nucleotidyltransferase 4A (Homo sapiens) (UniProt Q5XG87); experiment: Binding affinity to PAPD7 in human HePAD38 cells infected with HBV assessed as protein labelling at 20 uM after 1 hr by photoaffinity labelling in-situ fluorescence gel-based LC-MS/MS analysis; format: cell-based; procedure, shortened: as §1
Terminal nucleotidyltransferase 4A (Homo sapiens), sequence (Q5XG87 whole entry): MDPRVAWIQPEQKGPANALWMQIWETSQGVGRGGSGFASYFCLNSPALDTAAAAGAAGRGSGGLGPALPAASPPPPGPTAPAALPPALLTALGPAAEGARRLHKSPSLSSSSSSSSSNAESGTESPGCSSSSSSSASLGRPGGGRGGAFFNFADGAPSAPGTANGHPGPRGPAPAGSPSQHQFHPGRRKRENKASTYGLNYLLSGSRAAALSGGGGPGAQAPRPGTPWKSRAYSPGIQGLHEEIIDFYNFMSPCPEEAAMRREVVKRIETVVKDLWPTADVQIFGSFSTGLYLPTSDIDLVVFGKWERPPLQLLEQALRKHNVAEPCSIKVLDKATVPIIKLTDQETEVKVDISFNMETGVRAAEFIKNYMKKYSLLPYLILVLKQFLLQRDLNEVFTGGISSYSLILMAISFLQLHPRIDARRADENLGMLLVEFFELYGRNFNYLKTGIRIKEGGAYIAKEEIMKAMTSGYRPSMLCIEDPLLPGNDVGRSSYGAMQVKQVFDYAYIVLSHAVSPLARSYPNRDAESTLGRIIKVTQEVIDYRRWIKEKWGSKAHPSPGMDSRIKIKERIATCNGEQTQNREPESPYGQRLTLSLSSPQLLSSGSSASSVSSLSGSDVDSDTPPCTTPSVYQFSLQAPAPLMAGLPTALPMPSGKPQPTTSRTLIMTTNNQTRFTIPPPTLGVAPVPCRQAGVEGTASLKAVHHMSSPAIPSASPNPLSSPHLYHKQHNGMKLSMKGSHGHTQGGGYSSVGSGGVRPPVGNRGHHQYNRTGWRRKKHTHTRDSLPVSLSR

[6] = target: T2, Isocitrate dehydrogenase [NADP], mitochondrial (Homo sapiens) (UniProt P48735); experiment: Binding affinity to IDH in human HePAD38 cells infected with HBV assessed as protein labelling at 20 uM after 1 hr by photoaffinity labelling in-situ fluorescence gel-based LC-MS/MS analysis; format: cell-based; procedure, shortened: as §1
T2 sequence (whole entry): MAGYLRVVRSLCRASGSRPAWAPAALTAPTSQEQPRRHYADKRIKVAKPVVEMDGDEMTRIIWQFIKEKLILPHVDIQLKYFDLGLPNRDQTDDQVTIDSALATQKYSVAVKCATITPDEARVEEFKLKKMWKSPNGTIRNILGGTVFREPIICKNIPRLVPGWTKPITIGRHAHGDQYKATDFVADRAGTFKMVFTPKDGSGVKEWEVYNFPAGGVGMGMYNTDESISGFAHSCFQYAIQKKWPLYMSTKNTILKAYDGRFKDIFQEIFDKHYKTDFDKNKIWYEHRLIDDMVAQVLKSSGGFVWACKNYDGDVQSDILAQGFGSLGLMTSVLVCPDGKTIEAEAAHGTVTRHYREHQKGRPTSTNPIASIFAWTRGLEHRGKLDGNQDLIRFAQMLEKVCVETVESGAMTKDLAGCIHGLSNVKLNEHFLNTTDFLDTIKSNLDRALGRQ

[7] = target: Terminal nucleotidyltransferase 4B (Homo sapiens) (UniProt Q8NDF8); experiment: Binding affinity to PAPD5 in human HePAD38 cells infected with HBV assessed as protein labelling at 20 uM after 1 hr by photoaffinity labelling in-situ fluorescence gel-based LC-MS/MS analysis; format: cell-based; procedure, shortened: as §1
Terminal nucleotidyltransferase 4B (Homo sapiens), sequence (Q8NDF8 whole entry): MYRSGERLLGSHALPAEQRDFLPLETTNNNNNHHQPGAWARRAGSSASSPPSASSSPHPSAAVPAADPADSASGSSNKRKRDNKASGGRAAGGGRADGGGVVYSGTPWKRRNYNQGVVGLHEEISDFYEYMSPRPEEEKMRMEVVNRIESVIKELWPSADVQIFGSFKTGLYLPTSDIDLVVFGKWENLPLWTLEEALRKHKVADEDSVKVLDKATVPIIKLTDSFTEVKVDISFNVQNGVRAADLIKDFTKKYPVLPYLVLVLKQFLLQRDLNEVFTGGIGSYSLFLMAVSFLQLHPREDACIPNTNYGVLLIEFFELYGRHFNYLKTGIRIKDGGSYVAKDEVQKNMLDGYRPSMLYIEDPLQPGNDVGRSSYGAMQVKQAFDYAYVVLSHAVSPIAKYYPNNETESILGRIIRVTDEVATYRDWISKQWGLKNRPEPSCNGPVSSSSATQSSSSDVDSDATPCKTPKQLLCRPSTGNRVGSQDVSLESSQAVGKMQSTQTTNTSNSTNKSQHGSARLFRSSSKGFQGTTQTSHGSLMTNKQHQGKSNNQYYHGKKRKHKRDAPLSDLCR

[8] = target: 60 kDa heat shock protein, mitochondrial (Homo sapiens) (UniProt P10809); experiment: Binding affinity to 60 kDa HSP60 in human HePAD38 cells infected with HBV assessed as protein labelling at 20 uM after 1 hr by photoaffinity labelling in-situ fluorescence gel-based LC-MS/MS analysis; format: cell-based; procedure, shortened: as §1
60 kDa heat shock protein, mitochondrial (Homo sapiens), sequence (P10809 whole entry): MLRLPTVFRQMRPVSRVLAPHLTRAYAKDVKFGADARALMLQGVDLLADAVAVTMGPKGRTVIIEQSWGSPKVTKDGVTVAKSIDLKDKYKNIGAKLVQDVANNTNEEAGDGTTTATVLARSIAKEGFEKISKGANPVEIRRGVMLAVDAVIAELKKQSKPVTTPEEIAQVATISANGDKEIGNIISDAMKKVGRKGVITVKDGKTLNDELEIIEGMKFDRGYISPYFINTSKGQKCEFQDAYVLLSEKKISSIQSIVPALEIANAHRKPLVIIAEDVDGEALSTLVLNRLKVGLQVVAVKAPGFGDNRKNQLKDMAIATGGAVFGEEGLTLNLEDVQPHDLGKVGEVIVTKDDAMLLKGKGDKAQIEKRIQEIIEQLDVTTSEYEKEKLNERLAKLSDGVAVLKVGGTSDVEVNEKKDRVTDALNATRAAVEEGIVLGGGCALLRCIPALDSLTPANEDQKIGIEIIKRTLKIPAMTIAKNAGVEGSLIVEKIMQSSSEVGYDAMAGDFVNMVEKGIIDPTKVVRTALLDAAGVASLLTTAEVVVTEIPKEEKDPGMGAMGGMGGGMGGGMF

[9] = target: Poly(rC)-binding protein 1 (Homo sapiens) (UniProt Q15365); experiment: Binding affinity to PCBP1 in human HePAD38 cells infected with HBV assessed as protein labelling at 20 uM after 1 hr by photoaffinity labelling in-situ fluorescence gel-based LC-MS/MS analysis; format: cell-based; procedure, shortened: as §1
Poly(rC)-binding protein 1 (Homo sapiens), sequence (Q15365 whole entry): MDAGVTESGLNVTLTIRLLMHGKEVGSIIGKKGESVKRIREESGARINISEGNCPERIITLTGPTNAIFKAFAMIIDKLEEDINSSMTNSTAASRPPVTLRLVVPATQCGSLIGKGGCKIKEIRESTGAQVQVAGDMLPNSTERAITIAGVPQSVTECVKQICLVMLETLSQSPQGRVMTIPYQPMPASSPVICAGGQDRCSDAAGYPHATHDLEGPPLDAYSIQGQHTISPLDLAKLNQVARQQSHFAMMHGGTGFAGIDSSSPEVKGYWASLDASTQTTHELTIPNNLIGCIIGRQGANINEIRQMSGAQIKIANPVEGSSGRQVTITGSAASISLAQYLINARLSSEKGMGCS

[10] = target: T3, Aldehyde dehydrogenase 1A1 (Homo sapiens) (UniProt P00352); experiment: Binding affinity to RALDH1 in human HePAD38 cells infected with HBV assessed as protein labelling at 20 uM after 1 hr by photoaffinity labelling in-situ fluorescence gel-based LC-MS/MS analysis; format: cell-based; procedure, shortened: as §1
T3 sequence (whole entry): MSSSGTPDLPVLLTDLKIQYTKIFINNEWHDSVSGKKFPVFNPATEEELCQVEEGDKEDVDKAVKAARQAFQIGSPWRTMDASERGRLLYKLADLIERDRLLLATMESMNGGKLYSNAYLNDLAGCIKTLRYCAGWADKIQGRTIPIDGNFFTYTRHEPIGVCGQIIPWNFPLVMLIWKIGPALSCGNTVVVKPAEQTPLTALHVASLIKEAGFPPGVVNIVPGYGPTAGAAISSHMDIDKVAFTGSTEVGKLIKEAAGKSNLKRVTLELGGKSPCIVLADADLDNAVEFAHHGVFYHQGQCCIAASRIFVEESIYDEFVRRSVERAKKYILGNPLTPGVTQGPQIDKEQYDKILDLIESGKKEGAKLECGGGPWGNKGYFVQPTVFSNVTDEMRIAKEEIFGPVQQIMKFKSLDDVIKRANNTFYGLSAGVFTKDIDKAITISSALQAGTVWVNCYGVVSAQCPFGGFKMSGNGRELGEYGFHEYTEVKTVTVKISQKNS

[11] = target: T4, Aldehyde dehydrogenase X, mitochondrial (Homo sapiens) (UniProt P30837); experiment: Binding affinity to ALDH X in human HePAD38 cells infected with HBV assessed as protein labelling at 20 uM after 1 hr by photoaffinity labelling in-situ fluorescence gel-based LC-MS/MS analysis; format: cell-based; procedure, shortened: as §1
T4 sequence (whole entry): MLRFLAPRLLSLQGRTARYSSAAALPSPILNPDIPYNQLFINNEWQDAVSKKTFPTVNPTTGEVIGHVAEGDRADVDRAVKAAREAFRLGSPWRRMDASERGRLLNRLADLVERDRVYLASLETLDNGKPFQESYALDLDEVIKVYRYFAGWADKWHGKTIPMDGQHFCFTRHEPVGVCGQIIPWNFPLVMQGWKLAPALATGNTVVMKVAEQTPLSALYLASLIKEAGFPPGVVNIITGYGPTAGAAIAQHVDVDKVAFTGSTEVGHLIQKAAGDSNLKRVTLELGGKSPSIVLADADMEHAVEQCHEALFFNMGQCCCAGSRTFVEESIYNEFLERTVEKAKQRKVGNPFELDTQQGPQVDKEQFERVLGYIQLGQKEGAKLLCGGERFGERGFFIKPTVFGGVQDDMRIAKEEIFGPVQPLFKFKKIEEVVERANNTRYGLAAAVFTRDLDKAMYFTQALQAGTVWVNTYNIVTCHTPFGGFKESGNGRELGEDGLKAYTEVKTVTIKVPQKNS

EC50 (Hepatitis B virus [1]) | EC50 (Hepatitis B virus [2]) | Compound | further results
0.003 µM | 0.0013 µM | COCCCOc1cc2c(cc1OC)-c1cc(=O)c(C(=O)O)cn1C(C(C)C)C2 (racemic) | –
0.0061 µM | 0.00225 µM | COCCCOc1cc2c(cc1C(=O)OC)-c1cc(=O)c(C(=O)O)cn1C(C(C)C)C2 (stereo not drawn) | –
0.0895 µM | 0.412 µM | COC(=O)c1cc2c(cc1O)CC(C(C)C)n1cc(C(=O)O)c(=O)cc1-2 (stereo not drawn) | –
0.0822 µM | 0.305 µM | C#CCCC1(CCOc2cc3c(cc2C(=O)OC)-c2cc(=O)c(C(=O)O)cn2[C@@H](C(C)C)C3)N=N1 | CC50 [3]: > 150 µM
0.816 µM | 0.367 µM | COCCCOc1cc2c(cc1OC)-c1cc(=O)c(-c3csc(N)n3)cn1C(C(C)C)C2 (stereo not drawn) | –
0.0032 µM | 0.0056 µM | C#CCCC1(CCOc2cc3c(cc2C(=O)OC)-c2cc(=O)c(C(=O)O)cn2[C@H](C(C)C)C3)N=N1 | Activity [4]: Active; Activity [5]: inactive; Activity [6]: Active; Activity [7]: inactive; Activity [8]: Active; Activity [9]: Active; CC50 [3]: > 150 µM; Activity [10]: Active; Activity [11]: Active
0.003 µM | 0.0057 µM | COC(=O)c1cc2c(cc1N1CCCC1)CC(C(C)C)n1cc(C(=O)O)c(=O)cc1-2 (stereo not drawn) | –
0.0325 µM | 0.154 µM | COCCCOc1cc2c(cc1OCCOc1ccccc1)-c1cc(=O)c(C(=O)O)cn1C(C(C)C)C2 (stereo not drawn) | –

Compound | EC50 (Hepatitis B virus [1]) | EC50 (Hepatitis B virus [2]) | further results
CC(C)OC(=O)OCOP(=O)(CO[C@H](C)Cn1cnc2c(N)ncnc21)OCOC(=O)OC(C)C [TENOFOVIR DISOPROXIL FUMARATE] | 0.0138 µM | > 1 µM | –
